Experimental data collected from several papers.
Lines come from different studies, so protocols differ.

| Compound | system | setting | endpoint | value |
| --- | --- | --- | --- | --- |
| C=C(CC(=O)OCc1oc(=O)oc1C)C(=O)O | PAMPA | 10 µM, 4 h | Papp | ~15 ×10⁻⁶ cm/s |
| Cc1c(S(=O)(=O)N2CCn3nccc3C2)cc(C(=O)NCc2c(F)ccnc2N2CCCC2)n1C | PAMPA |  | Papp | 16.8 ×10⁻⁶ cm/s |
| COc1nc(-c2cccc(-c3ccccc3)c2C)ccc1CNCCNC(=O)CCCCCCCCCCC(=O)N1CCN(CCNC(=O)c2cc3c(=O)n4cccc(C)c4nc3n(CCc3cccs3)c2=N)CC1 | male Sprague-Dawley rat, plasma | intraperitoneal, 4 mg/kg | AUC(0-t) | 2440 ng·h/mL |
| CCOCC(=O)N1CCC[C@H](C(=O)NCc2nc(-c3ccc(C)nc3)cs2)C1 | male Sprague-Dawley rat, plasma | oral, 3 mg/kg | AUC | 32 µM·h |
| C=C(CC(=O)OCOC(=O)OC(C)C)C(=O)OCOC(=O)OC(C)C | PAMPA | 10 µM, 4 h, pH 7.4 | Papp | > 10 ×10⁻⁶ cm/s |
| CCOCC(=O)N1CCC[C@H](C(=O)NCc2nc(-c3ccc(C#N)nc3)cs2)C1 | male Sprague-Dawley rat, plasma | oral, 3 mg/kg | AUC | 21 µM·h |
| C[C@H]1Oc2cc(cnc2N)-c2c(nn(C)c2C#N)CN(C)C(=O)c2ccc(F)cc21 | male Sprague-Dawley rat, plasma | oral, 5 mg/kg, single dose | AUC(0-inf) | 1870 ng·h/mL |
| NCCOCC(=O)N1CCC[C@H](C(=O)NCc2nc(-c3ccc(C(F)(F)F)cc3)cs2)C1 | male Sprague-Dawley rat, plasma | oral, 3 mg/kg | AUC | 0.071 µM·h |
| CN(C)C(=O)c1cc2cnc(Nc3ccc(N4CCNCC4)cn3)nc2n1C1CCCC1 | male Sprague-Dawley rat, plasma | intraperitoneal, 100 mg/kg | AUC | 12200 ng·h/mL |
